The source of these data is ChEMBL document CHEMBL4340510, “Design, synthesis, and biological evaluation of truncated deguelin derivatives as Hsp90 inhibitors” (Eur J Med Chem, 2019).

Usually IC50 stands for the concentration that gives 50% inhibition.

Experiment [1] has as its system MCF7. Nature of the experiment: Induction of apoptosis in human MCF7 cells assessed as peripherization of chromosome at 0.5 to 4 uM after 36 hrs by hoechst 33258 staining-based fluorescence microscopy. The format is functional, cell-based. The essentials: (§1)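 Approximately 5×10^4 cells per well are exposed to 0, 0.5, 1.0, 2.0 or 4.0 μM for 36 h. Cells are PBS-washed and fixed in 4% paraformaldehyde for 30 min. They are stained with 20 μg/ml Hoechst 33258 for 15 min at room temperature in the dark, and nuclear morphology is examined by fluorescence microscopy.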

The subject of experiment [2] is MCF7. Nature of the experiment: Cell cycle arrest in human MCF7 cells assessed as accumulation at G1 phase at 1 uM after 48 hrs by propidium iodide staining-based flow cytometry (reference value: 60.61%). The experiment is classed as functional. The essentials: (§2)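 5×10^4 cells are seeded, incubated overnight, then treated 48 h. Cells are washed in cold PBS and fixed in 70% ethanol at −20 °C for 12 h. They are then stained with 100 µg/mL RNase plus 50 µg/mL PI in PBS, 37 °C for 30 min. DNA content is measured by flow cytometry.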

Experiment [3] relates to MCF7. In words: Cell cycle arrest in human MCF7 cells assessed as accumulation at S phase at 0.5 uM after 48 hrs by propidium iodide staining-based flow cytometry (reference value: 16.64%). The format is functional. The gist of the method: as §2
On the technique in general: In flow cytometry, cells or beads pass a laser one at a time.

Experiment [4] deals with MCF7. In words: Cell cycle arrest in human MCF7 cells assessed as accumulation at G1 phase at 0.5 uM after 48 hrs by propidium iodide staining-based flow cytometry (reference value: 60.61%). The experiment is classed as functional. The gist of the method: as §2
Experiment [5] has as its system MCF7. Nature of the experiment: Cell cycle arrest in human MCF7 cells assessed as increase in accumulation at G2 phase after 48 hrs by propidium iodide staining-based flow cytometry. The experiment is classed as functional. The essentials: as §2
Experiment [6] relates to NCI-H1299. Nature of the experiment: Antiproliferative activity against human NCI-H1299 cells assessed as inhibition of cell growth at 10 uM after 72 hrs by MTT assay relative to control. The format is functional. Particulars: NCI-H1299, 72 h, read-out: GI. The gist of the method:
(§3)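 Cells in RPMI 1640 are seeded at 4,000 cells/well and held 24 h at 37 °C, 5% CO2. Medium is replaced with compound-containing medium (DMSO ≤0.25%) for 72 h at 37 °C. MTT read-out by absorbance at 570 nm. Quadruplicate wells, repeated three times; values are means of three independent experiments.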

Experiment [7] deals with Heat shock protein HSP90 (Homo sapiens) (UniProt P07900+P08238). Nature of the experiment: Inhibition of HSP90 in human MCF7 cells assessed as reduction in AKT expression at 4 uM by coimmunoprecipitation-based Western blot assay. The experiment is classed as cell-based. The essentials: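 Cells are treated with 4 μM. Anti-Hsp90 or anti-Akt antibodies are added to the supernatants, and immune complexes are pulled down with protein A agarose. Complexes are eluted by boiling in loading buffer and immunoblotted with anti-Hsp90 or anti-Akt antibodies.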

For experiment [8], the system named is MCF7. Nature of the experiment: Induction of apoptosis in human MCF7 cells assessed as cell rounding at 0.5 to 4 uM after 36 hrs by hoechst 33258 staining-based fluorescence microscopy. The experiment is classed as functional. The gist of the method:
as §1

The subject of experiment [9] is NCI-H1299. In words: Antiproliferative activity against human NCI-H1299 cells assessed as inhibition of cell growth at 0.1 uM after 72 hrs by MTT assay relative to control. The format is functional. Particulars: NCI-H1299, 72 h, read-out: GI. The essentials: as §3
Experiment [10] concerns NCI-H1299. In words: Antiproliferative activity against human NCI-H1299 cells after 72 hrs by MTT assay. The format is functional, cell-based. Conditions: NCI-H1299, 72 h. The gist of the method:
as §3
A general note: Tetrazolium dyes change colour on reduction, which living cells bring about.

The subject of experiment [11] is MCF7. In words: Cell cycle arrest in human MCF7 cells assessed as accumulation at G2 phase at 4 uM after 48 hrs by propidium iodide staining-based flow cytometry (reference value: […]).
Experiment [12] deals with MCF7. In words: Cell cycle arrest in human MCF7 cells assessed as accumulation at G1 phase at 2 uM after 48 hrs by propidium iodide staining-based flow cytometry (reference value: 60.61%). The format is functional. The essentials:
as §2

Experiment [13] deals with MCF7. In words: Cell cycle arrest in human MCF7 cells assessed as accumulation at S phase at 1 uM after 48 hrs by propidium iodide staining-based flow cytometry (reference value: 16.64%). The format is functional. The gist of the method: as §2
Experiment [14] concerns MCF7. In words: Cell cycle arrest in human MCF7 cells assessed as accumulation at G2 phase at 1 uM after 48 hrs by propidium iodide staining-based flow cytometry (reference value: 22.74%). The format is functional. The gist of the method: as §2
In experiment [15] the test system is MCF7. Nature of the experiment: Induction of apoptosis in human MCF7 cells assessed as condensation of chromosome at 0.5 to 4 uM after 36 hrs by hoechst 33258 staining-based fluorescence microscopy. The format is functional, cell-based. The gist of the method: as §1
The target of experiment [16] is Heat shock protein HSP 90-alpha (Homo sapiens, UniProt P07900). Nature of the experiment: Inhibition of FITC-geldanamycin binding to recombinant human full-length C-terminal His-tagged HSP90alpha […] (1 to 732 residues) expressed in Escherichia coli after 1 hr by fluorescence polarization assay. In general terms: In fluorescence polarisation assays a small probe gives low polarisation when free and higher when bound to something large.

Experiment [17] deals with MCF7. Nature of the experiment: Induction of apoptosis in human MCF7 cells assessed as decrease in Bcl-xL expression at 1 to 4 uM after 48 hrs by Western blot analysis.
The test system of experiment [18] is MCF7. Nature of the experiment: Antiinvasive activity in human MCF7 cells assessed as number of invaded cells at 1 uM after 24 hrs by crystal violet dye-based transwell matrix penetration assay (reference value: 172.1 +/- 8.3). The format is functional.

The source made the active and inactive calls. The rule behind the calls is not given here.

Turning to `COc1cc(OC)c(OC)cc1CC(=O)c1ccc2c(c1OC)C=CC(C)(C)O2`, the result with MCF7 [1], with MCF7 [8], with MCF7 [15] and with MCF7 [17] was Active. Further, the Activity is 55.26% in the experiment with MCF7 [2]; 22.99% with MCF7 [3]; 57.49% with MCF7 [4]; “Dose-dependent effect” in the experiment with MCF7 [5]; 29.58% with MCF7 [11]; 46.21% in the experiment with MCF7 [12]. Also, the values for the Activity with MCF7 [13], in the experiment with MCF7 [14] and with MCF7 [18] were 23.2%, 21.55% and 63.2, respectively. Besides, the inhibition of growth at 10 µM in the experiment on NCI-H1299 [6] was determined as 72.1%. Moreover, in [7], the inhibition result was “Active”. In addition, the inhibition of growth at 0.1 µM in the experiment with NCI-H1299 [9] was found to be 15.3%. Further, the results for the IC50 (in the experiment on NCI-H1299 [10]; in experiment [16]) were 3400 nM and 60 nM, respectively.
